Source: PubChem
M1 agonist: M1 muscarinic receptor agonism | CHO-M1 cells, Fluo-4 calcium fluorescence, agonist mode; active compounds read high | B-score at 10 µM | hit rate 3% among 64,000 | AID 626;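 active = fluorescence rise, raw or as B-score row- and column-corrected plate score, outside the 99.7% band of its plate's samples, either direction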
D1 allo mod: allosteric modulators of human D1 dopamine receptor. HEK293 D1, CRE-luciferase, dopamine EC30 potentiation; actives deviate in either direction. B-score at 10 µM. hit rate 5.9% among 58,000. AID 641;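 active = luminescence count or its row- and column-corrected plate score outside the 99.7% band of the plate's sample wells, on either side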
AP ELISA ortho: alternative pathway complement inhibition, orthogonal assay | inhibition, % at 5 µM | Human serum alternative complement pathway, LPS-coated ELISA, C3 deposition; tested in compound mixtures | hit rate 0.08% among 62,000 | AID 1235;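 active = inhibition above 30% in each of the two pooled mixtures holding the compound, so the lower value exceeds 30%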;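 note: 0% = serum in Mg-EGTA without compound and 100% = EDTA serum blank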
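Test system – human serum alternative complement pathway, C3 deposition on LPS-coated wells · Buffer or medium – diluted human serum in Mg2+-EGTA GVB++ · Compound dosing – 5 µM each compound, pools of ten, 50 µM per pool · Schedule – 1 h serum-compound exposure at 37 °C · Measured by – Anti-C3 ELISA, OD 450 nm · Read-out basis – percent inhibition of C3 deposition onto LPS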
mHtt clearance: mutant huntingtin protein clearance; inhibition, % at 1.5 µM; HeLa Exon1htt(103Q)mCFP, aggregate imaging; zero = plate's median compound well; AID 853; hit rate 0.42% among 47,000;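 active = inhibition of aggregate fluorescence above about 70%, also judged a hit by eye on the cell image, limit read from the data, passing the limit was not always enough; inconclusive = no rule stated for this call; inactive = not judged a hit on image review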;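 note: cells exposed to compound for three days before fixation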
M1 antagonist: antagonists of rat M1 muscarinic receptor; P08482; B-score at 10 µM; hit rate 3.4% among 64,000; CHO-M1 cells, Fluo-4 calcium, ACh EC80 antagonist mode; active compounds read low;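 active = calcium fluorescence response, raw or row-and-column corrected B-score, differing from the plate sample mean either way at a set confidence level, mostly lower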
Target sequence (P08482 whole entry, looked up): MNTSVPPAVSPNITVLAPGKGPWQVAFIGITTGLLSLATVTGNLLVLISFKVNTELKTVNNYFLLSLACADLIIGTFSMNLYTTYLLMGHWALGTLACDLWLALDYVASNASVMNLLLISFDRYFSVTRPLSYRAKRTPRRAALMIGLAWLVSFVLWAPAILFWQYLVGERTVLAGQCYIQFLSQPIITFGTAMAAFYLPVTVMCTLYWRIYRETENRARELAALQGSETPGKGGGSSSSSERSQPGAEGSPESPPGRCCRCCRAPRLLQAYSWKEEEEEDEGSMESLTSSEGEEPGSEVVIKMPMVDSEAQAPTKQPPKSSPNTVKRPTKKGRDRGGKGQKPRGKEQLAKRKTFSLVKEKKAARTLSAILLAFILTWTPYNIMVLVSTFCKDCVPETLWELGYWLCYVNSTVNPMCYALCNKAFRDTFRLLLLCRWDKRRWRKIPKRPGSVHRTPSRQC
M1 antag confirm: M1 muscarinic receptor (rat) antagonism, confirmed | CHO-M1 cells, Fluo-4 calcium, ACh EC80 antagonism; active compounds read low | calcium response (max-min fluorescence) at 10 µM | hit rate 43% among 1,700 | AID 677 | shares compounds with M1 antagonist;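 active = calcium response below the same-plate mean of wells given acetylcholine alone at its 80%-effect dose, minus 3 SD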;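 note: raw fluorescence intensity difference in arbitrary instrument units and not normalized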
mGluR4 antag: mGluR4 (human) activity, M1 antagonist secondary assay; fluorescence response (max-min) at 10 µM; shares compounds with M1 antagonist; hit rate 0.9% among 1,700; CHO-mGluR4 calcium flux, Fluo-4 fluorescence, glutamate EC80; active compounds read low;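 active = fluorescence response below the plate's average for near-maximal glutamate wells, less 3 SD of those wells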;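 note: raw unnormalized fluorescence span taken in the window right after glutamate addition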
* hit, by the source's call; u = inconclusive; x = no result shown. Most compounds without a hit are left out; they make up all but 9% or so of the library.

SMILES	M1 agonist	D1 allo mod	AP ELISA ortho	mHtt clearance	M1 antagonist	M1 antag confirm	mGluR4 antag
C=CCC(O)(CCN1CCCCC1)c1ccccc1 (centres undefined)	0.42	1.8	26	-27	-8*	97*	230
Cc1oc2c(c1C(=O)NCc1ccccc1)CCCC2	0.37	x	5	x	-3.7*	643	188
O=C(CSc1ncnc2c1oc1ccccc12)NC1CCCCC1	-0.77	x	7	x	0.37	x	x
COc1ccc(Cn2nc(C)n(N(C)c3ncc(C(F)(F)F)cc3Cl)c2=O)cc1	x	x	x	-75	x	x	x
N#Cc1nc(COc2ccc(-c3ccccc3)cc2)oc1NCCCN1CCOCC1	-1.2	-1.3	7	x	-3*	545	237
CCOC(=O)c1c(CN(CC)CC)oc2cc(Br)c(O)cc12	-0.43	2.5	5	x	-2*	679	217
O=C(O)CNS(=O)(=O)c1ccc(Br)s1	-0.087	-0.57	-5	x	0.82	x	x
CCN1CCc2c(C#N)c(N3CCOCC3)nc(NCc3ccccc3)c2C1	-2	0.93	6	-37	-2.2*	572	195
CCCS(=O)(=O)N1CCN(C(=O)COc2ccc(-c3ccccc3)cc2)CC1	x	-0.5	16	x	x	x	x
O=C(NCCN1CCCCCC1)C1CCN(S(=O)(=O)N2CCOCC2)CC1	-0.086	-1.3	-2	-33	-5.2*	608	239
O=C(Nc1ccc2snnc2c1)N1CCOCC1	-1.4	x	7	-85	-2.4*	599	208
COc1cccc(-c2nc(CS(=O)(=O)CC(=O)NCCCN3CCc4ccccc4C3)c(C)o2)c1	-2	-0.12	12	-19	-1.8*	419	202
COCCNC(=O)C1CCCN(c2ncccn2)C1 (centres undefined)	0.51	-0.082	14	26	0.28	x	x
CCCCC(CCC(=O)Nc1ccccc1C(=O)OCC)C(=O)O (centres undefined)	1.5	-0.036	10	44	-4.3*	685	251
CCOC(=O)N1CCC(NC(=O)CCc2c(C)nc3c(c(C)nn3C(C)(C)C)c2C)CC1	-0.072	-0.33	19	-65	-1*	430	228
OC(C#CCN1CCOCC1)(c1ccccc1)C1CC1 (centres undefined)	-0.28	0.55	-10	x	-0.54	x	x
CCOC(=O)N1CCN(C(=O)c2ccc3c(=O)n(CCc4ccccc4)c(=S)[nH]c3c2)CC1	-0.39	-1.6	-4	x	-0.17	x	x
C=C(C)C1CC=C(CN2CCC(C(=O)OCC)CC2)CC1 (centres undefined)	4.2	-1	16	x	-3.7*	422*	238
Cc1ccccc1N1CCN(S(=O)(=O)c2ccc3oc(=O)ccc3c2)CC1	0.14	-0.66	-8	-28	-3.3*	557	233
COc1ccc(Cn2nnnc2CN(Cc2cc3ccc(C)cc3[nH]c2=O)C2CCCC2)cc1	-1.6	0.32	11	68	0.98	x	x
Clc1c(CSc2nc3ccccc3o2)nc2sccn12	-0.47	-1	14	-15	0.47	x	x
Cc1ccc(C(c2nnnn2C(C)(C)C)N(Cc2ccco2)Cc2cccs2)cc1 (centres undefined)	6.5	-2.2	21	x	0.19	x	x
COc1ccc2cc(CCNC(=O)c3c(-c4ccccc4Cl)noc3C)c(=O)[nH]c2c1	0.35	-0.13	16	x	0.014	x	x
CC(c1ccco1)N(C(=O)c1ccc(Cl)s1)c1ccccn1 (centres undefined)	-0.88	0.05	-1	15	0.27	x	x
Cn1c(SCc2ccc(Br)cc2)nnc1-c1cccs1	0.4	-0.85	3	x	-4.4*	526	204
SMILES	M1 agonist	D1 allo mod	AP ELISA ortho	mHtt clearance	M1 antagonist	M1 antag confirm	mGluR4 antag
O=C(CCCc1nc(-c2ccc(Cl)cc2)no1)Nc1cccnc1	1.4	-1.3	7	-45	-2.7*	528*	214
O=C(Cn1nc(-c2ccc(Cl)cc2)ccc1=O)NCC1CCCO1 (centres undefined)	0.58	-0.12	16	u	-0.8*	575	261
COc1ccc(N2C(=O)C(Cl)=C(Nc3c(C)n(C)n(-c4ccccc4)c3=O)C2=O)cc1	-0.0043	-0.084	12	x	-3.8*	427*	254
O=C(NCCN1CCOCC1)C1CCC(=O)N1C1CCCCC1 (centres undefined)	1.2	-0.51	8	x	-1.4*	457	188
CC(NC(=O)c1ccc(-c2cc(C(F)(F)F)ccc2Cl)o1)c1ccccc1 (centres undefined)	x	x	x	7	x	x	x
N#Cc1c(NC(=O)c2cc(-n3cnnc3)ccc2Cl)sc2c1CCCC2	-0.51	-0.46	13	x	-3.2*	630	229
CCN=C1SC(CC(=O)Nc2sc(C)c(C)c2C(=O)OC)C(=O)N1CC (centres undefined)	-0.61	1.1	18	27	0.18	x	x
CCOC(=O)c1ccc(N2C(=O)CC(N3CCN(C/C=C/c4ccccc4)CC3)C2=O)cc1 (centres undefined)	-2.1	0.2	13	-68	-3.8*	494*	231
CCCCOC(=O)Nc1cccc(C(C)=O)c1	0.3	0.34	-7	x	-4.8*	625	269
Cc1cc(C)n(C(=O)c2cc3ccccc3c(=O)o2)n1	0.18	0.86	5	-3	-5.1*	662	250
COc1ccc(O)c(-c2cc(-c3cccs3)[nH]n2)c1	0.36	x	16	x	0.6	x	x
c1ccc2c(c1)nc1sccn12	0.91	-0.036	1	x	-2.5*	674	254
CCC(C)N(C(=O)COC(=O)Cc1n[nH]c(=O)c2ccccc12)C1CCS(=O)(=O)C1 (centres undefined)	0.99	0.17	13	x	-3.6*	641	242
CC(C)N=C(NC#N)SCc1ccc(F)cc1	-0.23	-0.6	2	-30	0.002	x	x
Cc1cc(=O)oc2c3c4c(cc12)OCCN4CCC3	x	x	x	-10	x	x	x
CC(C)NC(=O)Cn1nnc(-c2cccc(NC(=O)c3ccccc3F)c2)n1	0.58	-0.48	1	x	-17*	634	250
CCN(CC)c1ccc(-c2nc3cnccc3n2C)cc1	0.14	-0.8	19	x	-14*	64*	253
COc1ccccc1NC(=O)N1CCN(c2ncccn2)CC1	-0.21	0.0065	x	2	0.45	x	x
CCOC(=O)c1c(C)oc2ccc(O)c(CN(C)C)c12	-0.009	-1.3	3	x	-1.3*	460	234
COc1cccc(C2C(C(=O)OCc3ccccc3)=C(C)Nc3ncnn32)c1OC (centres undefined)	-1.8	0.13	4	12	-0.23	x	x
O=C(CSc1nnc(Cc2ccccc2)o1)Nc1ccc2c(c1)OCO2	x	x	x	-8	x	x	x
